Source: ChEMBL document CHEMBL3351548, “UNC2025, a potent and orally bioavailable MER/FLT3 dual inhibitor” (J Med Chem, 2014)
The source made the active and inactive calls. The calls are words filed in the database; no cut-off is given here.

Experiments:
[1] = Clearance in Swiss albino mouse at 3 mg/kg, iv; assay type: ADME, organism-based; set-up: dose 3 mg/kg, route intravenous; conditions: in vivo
Procedure, shortened: (§1)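 Mouse PK after single intravenous or oral dose; n = 3 mice per time point. Parameters reported: T1/2, Cmax, AUClast, Vss and CL for iv; Tmax, Cmax, AUClast and %F for po. One iv formulation given is 7.5% v/v N-methyl pyrrolidone with 20% cremophor EL in water.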

[2] = Half life in Swiss albino mouse at 3 mg/kg, iv; assay type: ADME, organism-based; set-up: dose 3 mg/kg, route intravenous; conditions: in vivo; procedure, shortened: as §1
[3] = Volume of distribution at steady state in Swiss albino mouse at 3 mg/kg, iv; assay type: ADME, organism-based; set-up: dose 3 mg/kg, route intravenous; conditions: in vivo, read-out: Vdss; procedure, shortened: as §1
[4] = Cmax in Swiss albino mouse at 3 mg/kg, po; assay type: ADME, organism-based; set-up: dose 3 mg/kg, route oral; conditions: in vivo; procedure, shortened: as §1
Mus musculus [5] = assay: Oral bioavailability in Swiss albino mouse at 3 mg/kg; assay type: ADME, organism-based; conditions: in vivo; procedure, shortened: as §1
[6] = AUClast in Swiss albino mouse at 3 mg/kg, iv; assay type: ADME, organism-based; set-up: time 0 - last, dose 3 mg/kg, route intravenous; conditions: plasma; procedure, shortened: as §1
[7] = Cmax in Swiss albino mouse at 3 mg/kg, iv; assay type: ADME, organism-based; set-up: dose 3 mg/kg, route intravenous; conditions: in vivo; procedure, shortened: as §1
[8] = AUClast in Swiss albino mouse at 3 mg/kg, po; assay type: ADME, organism-based; set-up: time 0 - last, dose 3 mg/kg, route oral; conditions: plasma; procedure, shortened: as §1
[9] = Tmax in Swiss albino mouse at 3 mg/kg, po; assay type: ADME, organism-based; set-up: dose 3 mg/kg, route oral; conditions: in vivo; procedure, shortened: as §1
[10] = Kinetic solubility of the compound in normal saline at pH 7.4; assay type: physicochemical; conditions: buffer
[11] = target: Mast/stem cell growth factor receptor Kit (Homo sapiens, UniProt P10721); assay: Inhibition of Kit (unknown origin) by Off-chip Mobility Shift Assay
Procedure, shortened: (§2)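 Kinase panel run in duplicate using a microcapillary electrophoresis (mobility shift) assay. Screening concentration was 100 nM. IC50 values were then determined at each kinase's ATP Km.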

[12] = target: T1, NUAK family SNF1-like kinase 1 (Homo sapiens, UniProt O60285); assay: Inhibition of Nuak1 (unknown origin) by Off-chip Mobility Shift Assay; procedure, shortened: as §2
T1 sequence (O60285 whole entry): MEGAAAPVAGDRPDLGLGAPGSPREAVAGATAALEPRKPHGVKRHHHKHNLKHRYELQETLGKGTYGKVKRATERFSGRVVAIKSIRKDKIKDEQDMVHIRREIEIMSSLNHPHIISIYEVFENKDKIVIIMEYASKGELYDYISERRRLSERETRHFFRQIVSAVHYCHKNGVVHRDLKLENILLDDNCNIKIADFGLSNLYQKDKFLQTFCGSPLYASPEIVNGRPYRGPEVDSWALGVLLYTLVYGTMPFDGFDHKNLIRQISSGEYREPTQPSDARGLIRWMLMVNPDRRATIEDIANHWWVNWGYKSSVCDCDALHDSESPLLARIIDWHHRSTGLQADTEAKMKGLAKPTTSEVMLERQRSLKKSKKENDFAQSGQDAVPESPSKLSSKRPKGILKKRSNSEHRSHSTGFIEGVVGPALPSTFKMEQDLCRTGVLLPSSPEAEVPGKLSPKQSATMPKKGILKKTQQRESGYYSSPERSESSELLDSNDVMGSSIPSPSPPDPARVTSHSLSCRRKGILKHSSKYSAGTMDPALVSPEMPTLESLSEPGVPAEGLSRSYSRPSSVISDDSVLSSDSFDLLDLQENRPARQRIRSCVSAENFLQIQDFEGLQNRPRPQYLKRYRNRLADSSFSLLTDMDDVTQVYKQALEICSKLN

[13] = Plasma concentration in human 697 cells xenografted NOD.Cg-Prkdcscid Il2rgtm1Wjl/SzJ mouse at 3 mg/kg, po administered as single dose measured after 30 mins post dose; assay type: ADME, organism-based; set-up: dose 3 mg/kg, route oral
[14] = target: STE20-like serine/threonine-protein kinase (Homo sapiens, UniProt Q9H2G2); assay: Inhibition of SLK (unknown origin) by Off-chip Mobility Shift Assay; procedure, shortened: as §2
[15] = target: Hepatocyte growth factor receptor (Homo sapiens, UniProt P08581); assay: Inhibition of Met (unknown origin) by Off-chip Mobility Shift Assay; procedure, shortened: as §2
Plasma = assay: Fraction unbound in plasma of human 697 cells xenografted NOD.Cg-Prkdcscid Il2rgtm1Wjl/SzJ mouse at 3 mg/kg, po administered as single dose measured after 30 mins post dose; assay type: ADME, organism-based; set-up: dose 3 mg/kg, route oral; conditions: in vivo, 0.5 h
[16] = Plasma protein binding in human 697 cells xenografted NOD.Cg-Prkdcscid Il2rgtm1Wjl/SzJ mouse at 3 mg/kg, po administered as single dose measured after 30 mins post dose; assay type: ADME, organism-based; set-up: dose 3 mg/kg, route oral; conditions: read-out: PPB (converted)
Procedure, shortened: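 Plasma protein binding was measured in mice, n = 3.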

697 = assay: Inhibition of Mer phosphorylation in human 697 cells xenografted in NOD.Cg-Prkdcscid Il2rgtm1Wjl/SzJ mouse at 3 mg/kg, po administered as single dose measured after 30 mins post dose by densitometry relative to control; assay type: functional; conditions: Mus musculus, 697, 0.5 h
Procedure, shortened: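 NSG mice received 2 × 10^6 697 B-ALL cells by tail-vein injection, with 14 days for engraftment. A single 3 mg/kg dose or saline vehicle (10 mL/kg) was given by oral gavage, and femurs were taken 30 min later. Marrow cells were held 10 min at room temperature in RPMI with 20% FBS and 240 μM pervanadate. Mer was then immunoprecipitated and p-Mer/total Mer quantified by Western densitometry; n = 6.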

[17] = target: NT-3 growth factor receptor (Homo sapiens, UniProt Q16288); assay: Inhibition of TRKC (unknown origin) by Off-chip Mobility Shift Assay; procedure, shortened: as §2
[18] = Half life in Swiss albino mouse at 1 mg/kg, iv; assay type: ADME, organism-based; set-up: dose 1 mg/kg, route intravenous; conditions: in vivo; procedure, shortened: as §1
[19] = Tmax in Swiss albino mouse at 10 mg/kg, po; assay type: ADME, organism-based; set-up: dose 10 mg/kg, route oral; conditions: in vivo; procedure, shortened: as §1
[20] = AUClast in Swiss albino mouse at 10 mg/kg, po; assay type: ADME, organism-based; set-up: time 0 - last, dose 10 mg/kg, route oral; conditions: plasma; procedure, shortened: as §1
[21] = Volume of distribution at steady state in Swiss albino mouse at 1 mg/kg, iv; assay type: ADME, organism-based; set-up: dose 1 mg/kg, route intravenous; conditions: in vivo, read-out: Vdss; procedure, shortened: as §1
[22] = AUClast in Swiss albino mouse at 1 mg/kg, iv; assay type: ADME, organism-based; set-up: dose 1 mg/kg, route intravenous, time 0 - last; conditions: plasma; procedure, shortened: as §1
[23] = Clearance in Swiss albino mouse at 1 mg/kg, iv; assay type: ADME, organism-based; set-up: dose 1 mg/kg, route intravenous; conditions: in vivo; procedure, shortened: as §1
[24] = Cmax in Swiss albino mouse at 10 mg/kg, po; assay type: ADME, organism-based; set-up: dose 10 mg/kg, route oral; conditions: in vivo; procedure, shortened: as §1
[25] = Cmax in Swiss albino mouse at 1 mg/kg, iv; assay type: ADME, organism-based; set-up: dose 1 mg/kg, route intravenous; conditions: in vivo; procedure, shortened: as §1
Mus musculus [26] = assay: Oral bioavailability in Swiss albino mouse at 10 mg/kg; assay type: ADME, organism-based; conditions: in vivo; procedure, shortened: as §1
[27] = target: T2, Tyrosine-protein kinase Mer (Homo sapiens) (UniProt Q12866); conditions: A549, 50 to 300 nM
T2 sequence (whole entry): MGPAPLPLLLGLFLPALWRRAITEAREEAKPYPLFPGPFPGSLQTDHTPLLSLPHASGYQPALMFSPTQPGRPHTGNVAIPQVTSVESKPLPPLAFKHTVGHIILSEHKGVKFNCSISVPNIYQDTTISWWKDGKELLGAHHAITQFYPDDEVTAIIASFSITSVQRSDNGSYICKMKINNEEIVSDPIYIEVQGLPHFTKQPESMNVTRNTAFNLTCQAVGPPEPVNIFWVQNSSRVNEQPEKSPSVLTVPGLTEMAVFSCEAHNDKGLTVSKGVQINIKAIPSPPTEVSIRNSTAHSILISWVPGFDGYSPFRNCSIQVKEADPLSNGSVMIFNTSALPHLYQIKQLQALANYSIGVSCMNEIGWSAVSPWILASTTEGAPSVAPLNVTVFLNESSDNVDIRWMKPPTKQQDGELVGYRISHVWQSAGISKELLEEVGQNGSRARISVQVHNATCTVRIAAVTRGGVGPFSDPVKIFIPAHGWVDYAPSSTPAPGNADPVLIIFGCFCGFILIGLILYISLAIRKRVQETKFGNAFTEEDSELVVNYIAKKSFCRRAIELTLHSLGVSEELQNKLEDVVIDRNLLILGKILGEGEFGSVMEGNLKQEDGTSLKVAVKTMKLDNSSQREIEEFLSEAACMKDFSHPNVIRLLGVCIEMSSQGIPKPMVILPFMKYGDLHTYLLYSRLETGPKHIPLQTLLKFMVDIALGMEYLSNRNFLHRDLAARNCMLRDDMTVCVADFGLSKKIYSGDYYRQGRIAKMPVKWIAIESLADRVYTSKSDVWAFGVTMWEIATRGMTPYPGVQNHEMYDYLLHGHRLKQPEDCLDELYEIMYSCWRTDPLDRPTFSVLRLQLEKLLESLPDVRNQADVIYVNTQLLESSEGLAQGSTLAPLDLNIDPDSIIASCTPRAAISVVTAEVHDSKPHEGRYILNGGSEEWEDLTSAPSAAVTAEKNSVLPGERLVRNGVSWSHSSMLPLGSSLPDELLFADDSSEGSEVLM

[28] = target: Receptor-type tyrosine-protein kinase FLT3 (Homo sapiens) (UniProt P36888); conditions: MOLM-14, 10 to 50 nM
Receptor-type tyrosine-protein kinase FLT3 (Homo sapiens), sequence (P36888 whole entry): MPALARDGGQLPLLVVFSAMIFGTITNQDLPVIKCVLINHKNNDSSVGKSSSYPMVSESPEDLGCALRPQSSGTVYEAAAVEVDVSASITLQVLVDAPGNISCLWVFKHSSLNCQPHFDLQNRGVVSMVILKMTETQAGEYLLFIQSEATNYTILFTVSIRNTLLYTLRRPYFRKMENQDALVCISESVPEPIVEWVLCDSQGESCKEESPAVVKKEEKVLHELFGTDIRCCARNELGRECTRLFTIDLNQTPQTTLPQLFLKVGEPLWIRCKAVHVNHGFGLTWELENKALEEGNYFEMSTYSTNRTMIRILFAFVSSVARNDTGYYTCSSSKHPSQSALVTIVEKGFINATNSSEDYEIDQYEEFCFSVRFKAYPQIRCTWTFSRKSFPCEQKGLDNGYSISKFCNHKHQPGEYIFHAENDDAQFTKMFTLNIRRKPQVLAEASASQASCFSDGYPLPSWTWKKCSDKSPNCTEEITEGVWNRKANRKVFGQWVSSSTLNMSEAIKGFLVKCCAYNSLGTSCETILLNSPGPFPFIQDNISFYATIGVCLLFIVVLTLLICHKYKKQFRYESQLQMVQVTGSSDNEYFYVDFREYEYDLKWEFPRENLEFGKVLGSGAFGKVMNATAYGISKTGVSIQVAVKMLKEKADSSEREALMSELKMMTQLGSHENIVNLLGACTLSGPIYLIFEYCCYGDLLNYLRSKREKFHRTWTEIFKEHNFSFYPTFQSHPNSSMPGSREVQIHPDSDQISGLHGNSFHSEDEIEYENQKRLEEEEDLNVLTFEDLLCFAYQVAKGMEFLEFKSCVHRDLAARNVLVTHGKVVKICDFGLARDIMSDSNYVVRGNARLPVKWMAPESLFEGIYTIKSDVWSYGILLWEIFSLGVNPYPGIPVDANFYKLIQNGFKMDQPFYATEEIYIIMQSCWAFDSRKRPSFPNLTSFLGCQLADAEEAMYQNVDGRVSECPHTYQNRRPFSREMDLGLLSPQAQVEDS

Mast/stem cell growth factor receptor Kit, sequence (P10721 whole entry): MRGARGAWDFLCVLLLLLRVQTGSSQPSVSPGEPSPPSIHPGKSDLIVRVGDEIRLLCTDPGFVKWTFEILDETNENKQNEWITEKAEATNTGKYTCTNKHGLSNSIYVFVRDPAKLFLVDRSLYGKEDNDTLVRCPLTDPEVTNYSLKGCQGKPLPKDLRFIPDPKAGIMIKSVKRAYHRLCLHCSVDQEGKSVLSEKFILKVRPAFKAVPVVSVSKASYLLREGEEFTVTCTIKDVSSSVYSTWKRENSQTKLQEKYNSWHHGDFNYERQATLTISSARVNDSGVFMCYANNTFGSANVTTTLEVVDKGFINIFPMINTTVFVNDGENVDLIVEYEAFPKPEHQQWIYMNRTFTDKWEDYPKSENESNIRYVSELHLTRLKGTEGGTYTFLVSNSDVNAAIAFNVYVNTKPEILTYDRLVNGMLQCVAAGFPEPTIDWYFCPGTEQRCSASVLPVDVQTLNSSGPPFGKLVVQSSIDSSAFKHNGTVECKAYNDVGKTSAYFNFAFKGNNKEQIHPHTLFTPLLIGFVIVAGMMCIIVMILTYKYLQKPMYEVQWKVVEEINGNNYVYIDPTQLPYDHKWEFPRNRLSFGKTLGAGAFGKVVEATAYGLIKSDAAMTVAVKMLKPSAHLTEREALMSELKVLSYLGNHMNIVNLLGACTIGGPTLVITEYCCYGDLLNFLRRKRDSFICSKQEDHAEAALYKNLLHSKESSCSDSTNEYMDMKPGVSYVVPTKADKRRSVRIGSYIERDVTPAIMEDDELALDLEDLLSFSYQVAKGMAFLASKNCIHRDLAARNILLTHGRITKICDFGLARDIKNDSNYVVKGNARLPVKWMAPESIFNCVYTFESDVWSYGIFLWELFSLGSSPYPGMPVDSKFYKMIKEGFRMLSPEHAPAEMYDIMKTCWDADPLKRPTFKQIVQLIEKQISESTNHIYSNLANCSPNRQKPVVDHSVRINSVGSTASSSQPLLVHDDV
NT-3 growth factor receptor, sequence (Q16288 whole entry): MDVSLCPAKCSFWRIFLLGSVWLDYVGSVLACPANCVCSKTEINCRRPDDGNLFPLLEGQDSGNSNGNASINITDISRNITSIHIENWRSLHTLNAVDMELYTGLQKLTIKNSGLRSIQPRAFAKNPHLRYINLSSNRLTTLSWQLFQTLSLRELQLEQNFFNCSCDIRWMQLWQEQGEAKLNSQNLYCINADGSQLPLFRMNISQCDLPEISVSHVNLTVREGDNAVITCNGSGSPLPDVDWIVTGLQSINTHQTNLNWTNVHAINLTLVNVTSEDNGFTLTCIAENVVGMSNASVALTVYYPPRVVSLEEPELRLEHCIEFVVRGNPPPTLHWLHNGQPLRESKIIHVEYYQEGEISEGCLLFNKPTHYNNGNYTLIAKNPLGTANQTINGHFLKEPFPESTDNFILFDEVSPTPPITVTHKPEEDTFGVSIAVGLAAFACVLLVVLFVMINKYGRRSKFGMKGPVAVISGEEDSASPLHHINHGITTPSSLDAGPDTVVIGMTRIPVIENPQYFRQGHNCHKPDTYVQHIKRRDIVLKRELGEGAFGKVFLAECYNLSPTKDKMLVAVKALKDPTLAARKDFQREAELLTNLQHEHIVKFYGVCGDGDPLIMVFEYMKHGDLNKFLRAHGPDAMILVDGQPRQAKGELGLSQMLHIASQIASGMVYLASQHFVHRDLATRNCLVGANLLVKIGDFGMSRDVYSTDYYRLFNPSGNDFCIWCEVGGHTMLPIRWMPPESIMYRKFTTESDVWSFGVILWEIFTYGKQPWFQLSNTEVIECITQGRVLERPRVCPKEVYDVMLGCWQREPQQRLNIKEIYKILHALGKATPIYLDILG
STE20-like serine/threonine-protein kinase, sequence (Q9H2G2 whole entry): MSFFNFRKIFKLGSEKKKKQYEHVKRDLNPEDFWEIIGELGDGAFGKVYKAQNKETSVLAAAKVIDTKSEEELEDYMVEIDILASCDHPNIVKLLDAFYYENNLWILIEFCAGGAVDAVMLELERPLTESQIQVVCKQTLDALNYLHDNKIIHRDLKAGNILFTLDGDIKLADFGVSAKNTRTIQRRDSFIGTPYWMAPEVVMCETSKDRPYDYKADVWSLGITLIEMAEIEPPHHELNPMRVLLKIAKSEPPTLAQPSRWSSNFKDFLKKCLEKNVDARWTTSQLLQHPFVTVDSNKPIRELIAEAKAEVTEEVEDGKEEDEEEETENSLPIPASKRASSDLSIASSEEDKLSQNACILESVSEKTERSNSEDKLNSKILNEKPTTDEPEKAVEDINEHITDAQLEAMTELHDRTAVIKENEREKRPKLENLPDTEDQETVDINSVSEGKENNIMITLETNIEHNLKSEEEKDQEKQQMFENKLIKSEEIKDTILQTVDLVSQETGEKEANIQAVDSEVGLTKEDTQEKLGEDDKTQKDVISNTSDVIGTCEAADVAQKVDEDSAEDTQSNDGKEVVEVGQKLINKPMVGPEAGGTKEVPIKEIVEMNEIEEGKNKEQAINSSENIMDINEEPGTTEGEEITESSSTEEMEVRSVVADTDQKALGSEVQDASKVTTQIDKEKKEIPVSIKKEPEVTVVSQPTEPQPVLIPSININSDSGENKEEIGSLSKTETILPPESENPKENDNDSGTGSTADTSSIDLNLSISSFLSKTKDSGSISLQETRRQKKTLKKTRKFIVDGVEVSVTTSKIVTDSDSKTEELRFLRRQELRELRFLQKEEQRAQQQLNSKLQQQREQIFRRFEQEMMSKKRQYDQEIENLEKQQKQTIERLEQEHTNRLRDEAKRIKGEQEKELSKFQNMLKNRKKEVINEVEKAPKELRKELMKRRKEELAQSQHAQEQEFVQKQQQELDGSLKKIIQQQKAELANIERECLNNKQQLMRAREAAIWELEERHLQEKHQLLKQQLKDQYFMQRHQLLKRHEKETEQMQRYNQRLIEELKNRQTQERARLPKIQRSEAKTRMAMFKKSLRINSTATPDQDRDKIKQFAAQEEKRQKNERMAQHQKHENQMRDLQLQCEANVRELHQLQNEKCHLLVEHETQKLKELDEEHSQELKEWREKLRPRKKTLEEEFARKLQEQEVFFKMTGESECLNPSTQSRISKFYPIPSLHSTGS

| SMILES | clearance [1] [mL/min/kg] | half-life [2] [min] | Vd [3] [L/kg] | Cmax [4] [nM] | F (Mus musculus [5]) [%] | AUC(0-t) [6] [µM·h] | Cmax [7] [nM] | AUC(0-t) [8] [µM·h] | Tmax [9] [min] | further results |
| --- | --- | --- | --- | --- | --- | --- | --- | --- | --- | --- |
| CCCCNc1ncc2c(-c3ccc(S(=O)(=O)N4CCOCC4)cc3)cn([C@H]3CC[C@H](O)CC3)c2n1 | 70 | 13.8 | 0.78 | 160 | 8.4 | 1.4 | 7900 | 0.12 | 15 | – |
| CCCCNc1ncc2c(-c3ccc(CN4CCN(C)CC4)cc3)cn([C@H]3CC[C@H](O)CC3)c2n1.Cl | – | – | – | – | – | – | – | – | – | Kinetic_solubility [10]: 38 µg/mL |
| CCCCNc1ncc2c(-c3ccc(CN4CCN(C)CC4)cc3)cn([C@H]3CC[C@H](O)CC3)c2n1 [listing 1 of 2 here] | 9.2 | 228 | 2.3 | 1600 | 100 | 9.2 | 4100 | 9.2 | 30 | IC50 [11]: 8.18 nM; IC50 [12]: 7.97 nM; concentration at 0.5 h [13]: 1600 nM; IC50 [14]: 6.14 nM; IC50 [15]: 364 nM; Cp(f) (Plasma): 22 nM; fraction unbound at 0.5 h [16]: 0.014; inhibition in vivo at 3 mg/kg 697: > 90%; IC50 [17]: 4.38 nM |
| CCCCNc1ncc2c(-c3ccc(S(=O)(=O)N4CCN(C)CC4)c(F)c3)cn([C@H]3CC[C@H](O)CC3)c2n1 | – | – | – | – | – | – | – | – | – | half-life [18]: 48 min; Tmax [19]: 15 min; AUC(0-t) [20]: 0.66 µM·h; Vd [21]: 5.5 L/kg; AUC(0-t) [22]: 0.27 µM·h; clearance [23]: 103 mL/min/kg; Cmax [24]: 390 nM; Cmax [25]: 400 nM; F (Mus musculus [26]): 25% |
| CN1CCN(S(=O)(=O)c2ccc(-c3cn([C@H]4CC[C@H](O)CC4)c4nc(NCCC5CC5)ncc34)c(F)c2)CC1 | 76 | 72 | 5.3 | 420 | 67 | 1 | 1200 | 0.69 | 15 | – |
| CCCCNc1ncc2c(-c3ccc(S(=O)(=O)N4CCOCC4)cc3)nn([C@H]3CC[C@H](O)CC3)c2n1 | 30 | 138 | 0.43 | 13 | 0.3 | 3.3 | 16000 | 0.01 | 30 | – |
| CCCCNc1ncc2c(-c3ccc(CN4CCN(C)CC4)cc3)cn([C@H]3CC[C@H](O)CC3)c2n1 [listing 2 of 2 here] | – | – | – | – | – | – | – | – | – | inhibition [27]: Active; inhibition [28]: Active |
| CN1CCN(Cc2ccc(-c3cn([C@H]4CC[C@H](O)CC4)c4nc(NCCC5CC5)ncc34)cc2)CC1 | 7.2 | 264 | 2 | 1300 | 78 | 12 | 6500 | 9 | 60 | – |
